Source: ChEMBL document CHEMBL4354849, “[1,2,5]Oxadiazolo[3,4-b]pyrazine-5,6-diamine Derivatives as Mitochondrial Uncouplers for the Potential Treatment of Nonalcoholic Steatohepatitis” (J Med Chem, 2020)
The source made the active and inactive calls. The calls are words filed in the database; no cut-off is given here.

Legend:
[1] = Induction of mitochondrial uncoupling in rat L6 cells assessed as oxygen consumption rate measured over 90 mins by oxygen consumption rate by seahorse assay; type: mitochondria, Mitochondria
[2] = Drug level in C57BL/6J mouse white adipose tissue at 50 mg/kg, po measured after 1 hr by LC-MS analysis; type: ADME, organism-based; details: read-out: Drug uptake
Method in brief: (§1)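 Male C57BL/6 mice, 12 weeks old, chow-fed, given a single 50 mg/kg oral gavage bolus in 90% methylcellulose/2% Tween80/8% DMSO. Killed by cervical dislocation at 1 h. Tissues were rinsed, snap-frozen, powdered and homogenized, then extracted into 90% acetonitrile/10% methanol. Quantified by LC-MS/MS against standards spiked into vehicle-treated tissue, normalized to tissue weight. n=3.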

Mus musculus [3] = assay: Effect on ballooning in Stelic C57BL/6 mouse model of streptozotocin-induced NASH at 25 mg/kg/day, po administered in high-fat diet for 21 days; type: ADME, organism-based; details: in vivo, 504 h
Method in brief: (§2)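 STAM NASH model: male C57BL/6 mice got 200 µg streptozotocin subcutaneously at day 2 of life, then high-fat diet from 4 weeks. At 6 weeks they were randomized, 8 per group. Drug was mixed into the high-fat diet at 25 mg/kg/d for 21 days. Killed at 9 weeks by cardiac puncture under isoflurane. Food intake was measured per cage of 4 every 3–4 days.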

Mus musculus [4] = assay: Improvement in liver fibrosis in Stelic C57BL/6 mouse model of streptozotocin-induced NASH assessed as effect on liver Cd146 mRNA expression at 25 mg/kg/day, po administered in high-fat diet for 21 days; type: functional, organism-based
Mus musculus [5] = assay: Improvement in liver fibrosis in Stelic C57BL/6 mouse model of streptozotocin-induced NASH assessed as effect on liver Gfap mRNA expression at 25 mg/kg/day, po administered in high-fat diet for 21 days; type: functional, organism-based
[6] = Drug level in C57BL/6J mouse brain at 50 mg/kg, po measured after 1 hr by LC-MS analysis; type: ADME, organism-based; details: read-out: Drug uptake; method in brief: as §1
[7] = Drug level in C57BL/6J mouse quadricep muscle at 50 mg/kg, po measured after 1 hr by LC-MS analysis; type: ADME, organism-based, Quadriceps femoris; details: read-out: Drug uptake; method in brief: as §1
Mus musculus [8] = assay: Improvement in liver fibrosis in Stelic C57BL/6 mouse model of streptozotocin-induced NASH assessed as improvement in inflammation score at 25 mg/kg/day, po administered in high-fat diet for 21 days; type: functional, organism-based; method in brief: as §2
Mus musculus [9] = assay: Improvement in liver fibrosis in Stelic C57BL/6 mouse model of streptozotocin-induced NASH assessed as decrease in liver triglyceride content at 25 mg/kg/day, po administered in high-fat diet for 21 days; type: functional, organism-based; method in brief: as §2
Mus musculus [10] = assay: Improvement in liver fibrosis in Stelic C57BL/6 mouse model of streptozotocin-induced NASH assessed as effect on liver Cd146 mRNA expression at 25 mg/kg/day, po for 21 days
Mus musculus [11] = assay: Improvement in liver fibrosis in Stelic C57BL/6 mouse model of streptozotocin-induced NASH assessed as effect on serum ALT level at 25 mg/kg/day, po administered in high-fat diet for 21 days; type: functional, organism-based; method in brief: as §2
Mus musculus [12] = assay: Induction of hyperglycemia in Stelic C57BL/6 mouse model of streptozotocin-induced NASH at 25 mg/kg/day, po administered in high-fat diet for 21 days; type: organism-based; details: in vivo, 504 h; method in brief: as §2
Mus musculus [13] = assay: Improvement in liver fibrosis in Stelic C57BL/6 mouse model of streptozotocin-induced NASH assessed as increase in plasma cholesterol at 25 mg/kg/day, po administered in high-fat diet for 21 days; type: functional, organism-based; method in brief: as §2
Mus musculus [14] = assay: Improvement in liver fibrosis in Stelic C57BL/6 mouse model of streptozotocin-induced NASH assessed as effect on liver Col1a1 mRNA expression at 25 mg/kg/day, po administered in high-fat diet for 21 days; type: functional, organism-based
[15] = Drug level in C57BL/6J mouse heart at 50 mg/kg, po measured after 1 hr by LC-MS analysis; type: ADME, organism-based; details: read-out: Drug uptake; method in brief: as §1
Mus musculus [16] = assay: Induction of energetic stress in Stelic C57BL/6 mouse model of streptozotocin-induced NASH assessed as effect on AMPK activity at 25 mg/kg/day, po administered in high-fat diet for 21 days by Western blot analysis; type: organism-based; details: in vivo, 504 h
Mus musculus [17] = assay: Improvement in liver fibrosis in Stelic C57BL/6 mouse model of streptozotocin-induced NASH assessed as liver fibrosis score at 25 mg/kg/day, po administered in high-fat diet for 21 days by Picrosirius ed staining based assay (reference value: 0.91 +/- 0.25); type: functional; method in brief: as §2
Mus musculus [18] = assay: Improvement in liver fibrosis in Stelic C57BL/6 mouse model of streptozotocin-induced NASH assessed as effect on liver Tgfb1 mRNA expression at 25 mg/kg/day, po administered in high-fat diet for 21 days; type: functional, organism-based
Mus musculus [19] = assay: Improvement in liver fibrosis in Stelic C57BL/6 mouse model of streptozotocin-induced NASH assessed as effect on liver MMP2 mRNA expression at 25 mg/kg/day, po administered in high-fat diet for 21 days; type: functional, organism-based
Mus musculus [20] = assay: Improvement in liver fibrosis in Stelic C57BL/6 mouse model of streptozotocin-induced NASH assessed as reduction in plasma triglyceride at 25 mg/kg/day, po administered in high-fat diet for 21 days; type: functional, organism-based; method in brief: as §2
Mus musculus [21] = assay: Induction of energetic stress in Stelic C57BL/6 mouse model of streptozotocin-induced NASH assessed as effect on AMPK-dependent ACC activity at 25 mg/kg/day, po administered in high-fat diet for 21 days by Western blot analysis; type: organism-based; details: in vivo, 504 h
Mus musculus [22] = assay: Improvement in liver fibrosis in Stelic C57BL/6 mouse model of streptozotocin-induced NASH assessed as effect on liver alphaSMA mRNA expression at 25 mg/kg/day, po administered in high-fat diet for 21 days; type: functional, organism-based
Mus musculus [23] = assay: Improvement in liver fibrosis in Stelic C57BL/6 mouse model of streptozotocin-induced NASH assessed as effect on plasma AST level at 25 mg/kg/day, po administered in high-fat diet for 21 days; type: functional, organism-based; method in brief: as §2
Mus musculus [24] = assay: Improvement in liver fibrosis in Stelic C57BL/6 mouse model of streptozotocin-induced NASH assessed as effect on liver Gfap mRNA expression at 25 mg/kg/day, po for 21 days
Mus musculus [25] = assay: Effect on food intake in Stelic C57BL/6 mouse model of streptozotocin-induced NASH assessed as reduction in food intake at 25 mg/kg/day, po administered in high-fat diet for 21 days; type: ADME, organism-based; details: in vivo, 504 h; method in brief: as §2
Mus musculus [26] = assay: Effect on core body temperature in C57BL/6J mouse at 25 to 100 mg/kg, po measured 1 to 24 hrs post dose by rectal probe thermometer based assay; type: ADME, organism-based; details: in vivo
Method in brief: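 Male C57BL/6 mice, 11 weeks old, given single oral gavage doses of 25, 50 or 100 mg/kg, or vehicle (90% methylcellulose/2% Tween80/8% DMSO). Core temperature was read by rectal probe thermometer at 1, 2, 4 and 24 h after dosing. n=5–6 per group.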

Mus musculus [27] = assay: Improvement in liver fibrosis in Stelic C57BL/6 mouse model of streptozotocin-induced NASH assessed as NAS score at 25 mg/kg/day, po administered in high-fat diet for 21 days (reference value: 4.6 +/- 0.7); type: functional; method in brief: as §2
Mus musculus [28] = assay: Improvement in liver fibrosis in Stelic C57BL/6 mouse model of streptozotocin-induced NASH assessed as effect on liver Timp1 mRNA expression at 25 mg/kg/day, po administered in high-fat diet for 21 days; type: functional, organism-based
[29] = Drug level in C57BL/6J mouse liver at 50 mg/kg, po measured after 1 hr by LC-MS analysis; type: ADME, organism-based; details: read-out: Drug uptake; method in brief: as §1
Mus musculus [30] = assay: Improvement in liver fibrosis in Stelic C57BL/6 mouse model of streptozotocin-induced NASH assessed as improvement in pathologist derived steatosis score at 25 mg/kg/day, po administered in high-fat diet for 21 days; type: functional, organism-based; method in brief: as §2
[31] = Drug level in C57BL/6J mouse kidney at 50 mg/kg, po measured after 1 hr by LC-MS analysis; type: ADME, organism-based; details: read-out: Drug uptake; method in brief: as §1

EC50 [1]: 190 nM
concentration at 1 h [2]: 2850 nM
concentration at 1 h [6]: 850 nM
concentration at 1 h [7]: 260 nM
concentration at 1 h [15]: 2090 nM
concentration at 1 h [29]: 13400 nM
concentration at 1 h [31]: 4830 nM
Compound: Fc1cccc(Nc2nc3nonc3nc2Nc2ccccc2F)c1
Activity (Mus musculus [3]): Non-Toxic
Activity (Mus musculus [4]): inactive
Activity (Mus musculus [5]): inactive
Activity (Mus musculus [8]): Active
Activity (Mus musculus [9]): Active
Activity (Mus musculus [10]): inactive
Activity (Mus musculus [11]): Active
Activity (Mus musculus [12]): Non-Toxic
Activity (Mus musculus [13]): inactive
Activity (Mus musculus [14]): inactive
Activity (Mus musculus [16]): Non-Toxic
Activity (Mus musculus [17]): 0.49
Activity (Mus musculus [18]): inactive
Activity (Mus musculus [19]): inactive
Activity (Mus musculus [20]): inactive
Activity (Mus musculus [21]): Non-Toxic
Activity (Mus musculus [22]): inactive
Activity (Mus musculus [23]): inactive
Activity (Mus musculus [24]): inactive
Activity (Mus musculus [25]): Non-Toxic
Activity (Mus musculus [26]): Non-Toxic
Activity (Mus musculus [27]): 3.9
Activity (Mus musculus [28]): inactive
Activity (Mus musculus [30]): inactive
